From ChEMBL document CHEMBL4651341, “The discovery of a novel series of compounds with single-dose efficacy against juvenile and adult Schistosoma species” (PLoS Negl Trop Dis, 2021) come the findings set out here.

Usually EC50 stands for the concentration giving half of the maximal effect. Lower therefore signals an effect from little substance.

Some results are limits rather than exact numbers.

Series [1] can be described thus: Concentration required to kill 50% HepG2 cells as detected by MTT staining. Format: toxicity, cell-based. To be noted: homo sapiens, read-out: TC50 (the source's name).
The test system of series [2] is Schistosoma mansoni. The series can be described thus: Concentration required to kill 50% of 21 day old worms 5 days after drug treatment. The class given is functional, organism-based. To be noted: Puerto Rican, 120 h. Put shortly: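 Juvenile S. mansoni (Puerto Rican strain) were perfused from CD1 mice 3 weeks post-infection and washed. They were cultured 6–8 per well in 200 µL DMEM with 2 mM glutamine, penicillin/streptomycin and 10% FCS at 37 °C, 5% CO2. Viability of individual worms was scored on day 5 after dosing (120 h).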

Series [3] has as its system Schistosoma mansoni. The series can be described thus: Concentration required to kill 50% of 42 day old worms 5 days after drug treatment. Format: functional, organism-based. To be noted: Puerto Rican, 120 h. The gist of the method:
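Adult S. mansoni were perfused from CD1 mice 6 weeks post-infection and washed. They were cultured 3 pairs per well in 1 mL DMEM with 2 mM glutamine, penicillin/streptomycin and 10% FCS […] at 37 °C, 5% CO2. Viability of individual worms was scored on day 5 (120 h).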

In the case of `CS(=O)(=O)c1ccc(-c2cnc3ccc(-c4cccc(S(C)(=O)=O)c4)nn23)cc1`, the CC50 in series [1] is 11900 nM. In addition, the concentration giving a half-maximal response (EC50) with Schistosoma mansoni [2] is 24900 nM. For `COc1ccc(-c2cnc3cnc(-c4ccc(C(C)C)cc4)cn23)cc1`, in the series with Schistosoma mansoni [2], the half-maximal effective concentration (EC50) was above 25000 nM. As for `Fc1ccc(-c2cn3c(-c4ccc5[nH]ncc5c4F)c(C4CC4)nc3cn2)cc1C(F)(F)C(F)(F)F`, the EC50 in the series on Schistosoma mansoni [2] is 36.8 nM; in the series on Schistosoma mansoni [3], 23.2 nM.

Compound `Oc1ccc(-c2cnc3cnc(-c4cnn(C5CCCC5)c4)cn23)cc1` came in with an EC50 with Schistosoma mansoni [2] above 25000 nM. Consider `Cc1nc2cnc(-c3ccc(F)c(S(F)(F)(F)(F)F)c3)cn2c1-c1ccc2[nH]ncc2c1F`, for which the EC50 came out at 77 nM in the series on Schistosoma mansoni [2] and 26.2 nM in the series on Schistosoma mansoni [3]. Compound `Oc1ccc(-c2cnc3cnc(-c4cccc(-c5ccn[nH]5)c4)cn23)cc1` showed a half-maximal effective concentration (EC50) in the series on Schistosoma mansoni [2] above 25000 nM. The same measure, in the same setting: under `CC(C)c1cccc(-c2cn3c(-c4ccc(OC(F)(F)F)cc4)cnc3cn2)c1` stands above 25000 nM. As for `Cc1nc2cnc(-c3cccc(C(F)(F)F)c3)cn2c1-c1ccc(O)cc1`, the concentration for a half-maximal effect (EC50) in the series on Schistosoma mansoni [2] is 1420 nM; with Schistosoma mansoni [3] it was below 615 nM. For the compound `CC(C)c1cc(-c2cn3c(-c4ccc5[nH]ncc5c4F)c(C(F)(F)F)nc3cn2)ccn1`, the CC50 in series [1] stood at 9530 nM. In addition, the results for the EC50 with Schistosoma mansoni [2] and with Schistosoma mansoni [3] were 91.7 nM and 37 nM, respectively. In the series with Schistosoma mansoni [2], `Oc1ccc(-c2cnc3cnc(-c4cnn(Cc5ccccc5)c4)cn23)cc1` returned an EC50 above 25000 nM. As for `CC(C)c1cc(-c2cn3c(-c4c(F)cc(O)cc4F)c(C4CC4)nc3cn2)ccc1F`, the 50% effective concentration (EC50) with Schistosoma mansoni [2] was 5.19 nM; in the series with Schistosoma mansoni [3], 4.48 nM.

For `Oc1ccc(-c2cnc3cnc(-c4ccnc(C(F)(F)F)c4)cn23)cc1`, the EC50 in the series with Schistosoma mansoni [2] was above 25000 nM.

In the case of `COc1c(O)cccc1-c1c(C(C)C)nc2cnc(-c3cccc(C(F)(F)F)c3)cn12`, the EC50 in the series with Schistosoma mansoni [2] was determined as 1320 nM; in the series on Schistosoma mansoni [3], 1760 nM.

In the case of `Oc1ccc(-c2cnc3cnc(-c4cccc(C(F)(F)F)c4)cn23)c(Cl)c1`, the response with Schistosoma mansoni [2] was half-maximal at 4260 nM (EC50). Take `CC(C)c1nc2cnc(-c3cccc(Br)c3)cn2c1-c1ccc2[nH]ncc2c1F`: the EC50 with Schistosoma mansoni [2] came out at 26.6 nM; with Schistosoma mansoni [3], 36 nM. On to `Oc1ccc(-c2cnc3cnc(-c4cnc(-c5ccccc5)o4)cn23)cc1`, for which, in the series on Schistosoma mansoni [2], the concentration for a half-maximal effect (EC50) is above 25000 nM. On the same count and under the same terms, under `Oc1ccc(-c2cnc3cnc(-c4cnn(CC5CC5)c4)cn23)cc1` stands above 25000 nM. `Fc1ccc(-c2cn3c(-c4ccc5[nH]ncc5c4F)c(C(F)(F)F)nc3cn2)cc1Br`: the figures for the half-maximal effective concentration (EC50) in the series with Schistosoma mansoni [2] and in the series on Schistosoma mansoni [3] were 34.4 nM and 47.9 nM, respectively. `Oc1ccc(-c2cnc3cnc(-c4cccc(C(F)(F)F)c4F)cn23)cc1` displayed a half-maximal effective concentration (EC50) in the series with Schistosoma mansoni [2] above 25000 nM.

In the series on Schistosoma mansoni [2], `Oc1ccc(-c2cnc3cnc(-c4ccc5cn[nH]c5c4)cn23)cc1` yielded an EC50 of 25000 nM. Turning to `CC(C)c1nc2cnc(-c3ccc(F)c(C(F)(F)F)c3)cn2c1-c1c(F)ccc(O)c1F`, the 50% effective concentration (EC50) was determined as 320 nM in the series on Schistosoma mansoni [2] and 455 nM with Schistosoma mansoni [3].

Turning to `COc1cc(O)ccc1-c1c(C(C)C)nc2cnc(-c3cccc(C(F)(F)F)c3)cn12`, the EC50 in the series with Schistosoma mansoni [2] turned out to be 1050 nM; with Schistosoma mansoni [3], 918 nM.

Consider `COc1cc(-c2c(C)nc3cnc(-c4cccc(C(F)(F)F)c4)cn23)ccc1O`, for which the EC50 is 1270 nM in the series with Schistosoma mansoni [2] and below 640 nM in the series with Schistosoma mansoni [3]. Turning to `CC(C)c1cccc(-c2ccc3nnc(-c4ccc(O)cc4)n3c2)c1`, in the series with Schistosoma mansoni [2], the 50% effective concentration (EC50) was above 25000 nM. With `CC(C)Oc1cccc(-c2cn3c(-c4ccc(O)cc4)cnc3cn2)c1`, the EC50 was determined as 5310 nM in the series on Schistosoma mansoni [2] and 4430 nM with Schistosoma mansoni [3]. In the series on Schistosoma mansoni [2], `COc1ccc(-c2nnc3ccc(-c4cccc(C(C)C)c4)cn23)cc1O` showed an EC50 of 9740 nM. On to `C#CCOc1cc(-c2cn3c(-c4ccc5[nH]ncc5c4F)c(C(F)(F)F)nc3cn2)ccc1F`, for which the half-maximal effective concentration (EC50) was found to be 21 nM in the series on Schistosoma mansoni [2] and 10.4 nM with Schistosoma mansoni [3]. With `Oc1cc(F)c(-c2c(CC(F)(F)F)nc3cnc(-c4ccc(F)c(C(F)(F)F)c4)cn23)c(F)c1`, the concentration for a half-maximal effect (EC50) in the series on Schistosoma mansoni [2] amounted to 139 nM; with Schistosoma mansoni [3], 79.3 nM. For `CC(C)c1nc2cnc(-c3ccc(F)c(C(F)(F)F)c3)cn2c1-c1ccc2[nH]cnc2c1F`, in that order: 658 nM and 904 nM.
